High-throughput results (PubChem)
CHOP inh – inhibitors of CHOP induction in ER stress response | CHO-K1 CHOP-promoter luciferase, tunicamycin-induced, 15-18 h | inhibition, % at 10 µM | actives 3.8% (n = 220,000) | AID 2732;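 active = compounds that reduced the stress-induced luciferase reporter signal by more than about 70% of percent inhibition, limit read from the data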;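 also: 0% = tunicamycin plus vehicle and 100% = wells without tunicamycin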
Dynein cargo inh – blocks dynein driven cargo transport along microtubules; z-score, hits read low; 3617.4 mouse cells, GR-EGFP nuclear translocation imaging; test concentration mostly 20 µM; stimulated with dexamethasone, 1 µM; active compounds read low; actives 0.47% (n = 220,000);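 active = plate z-score of nuclear minus cytoplasmic receptor signal below a set negative limit, without overly bright fluorescence or cell loss, cut at about -3.5 in these data, passing the limit was not always enough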;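 also: z-score of nuclear minus cytoplasmic ring GR-EGFP intensity difference per well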
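Also added: dexamethasone, 1.0 µM final. Medium: tet-free, stripped-serum medium. Detection: fixed, Hoechst-stained cells imaged at 10x for EGFP. Read-out: nuclear-to-cytoplasmic GR-EGFP distribution per well. Times: induction 48 h, compound 1 h, agonist 30 min.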
L major viab – reduces viability of Leishmania major promastigotes | resazurin fluorescence viability | inhibition, % at 10 µM | AID 1063 | actives 9% (n = 200,000); in the data active = inhibition above about 50%;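 also: promastigotes grown with compound for 44 hours at 28 °C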
CHOP UPR activ – apoptotic UPR (CHOP) activation; CHO-CHOP luciferase reporter, luminescence; percent of tunicamycin response over DMSO baseline; activation, % at 10 µM; actives 0.34% (n = 330,000);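 active = at 10 µM dose, activation of 40% or more, normalized to positive control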;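 also: 100% = tunicamycin at 10 µg/mL and 0% = DMSO alone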
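assay system = CHO CHOP reporter cells | amount = 500 CHO-CHOP cells per well | buffer or medium = F12 with 10% FBS | incubation = 16-18 h cell attachment, then 6 h compound exposure, 37 °C | detection = luminescence read with Steady-Glo | read-out = percent activation relative to tunicamycin control | controls = tunicamycin high control, DMSO low control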
UPR XBP1 act – activators of adaptive arm of unfolded protein response (XBP1); CHO-XBP1 luciferase reporter, IRE1-XBP1 UPR activation, luminescence; percent of tunicamycin response, DMSO as zero; activation, % at 20 µM; actives 0.33% (n = 330,000); AID 463104;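 active = versus positive control, 20 µM dose yields 30% or more activation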;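 also: 100% = tunicamycin at 10 µg/mL and 0% = DMSO only wells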
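assay system = CHO-XBP1 luciferase reporter cells | amount = 1000 cells/well | buffer or medium = F12 plus 10% FBS | compound dosing = single point, 20 µM final compound, 1% DMSO | incubation = 16-18 h cell attachment at 37 °C, then 6 h compound exposure | detection = Steady-Glo luminescence read | controls = tunicamycin 10 µg/mL and vehicle-only wells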
T cruzi inh – T. cruzi replication inhibition. T. cruzi beta-gal in NIH3T3, luminescence, 90 h. inhibition, % (no concentration beside the values). actives 1.4% (n = 300,000);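 active = mean inhibition across valid replicates above about 55%, limit read from the data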;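 also: signal also drops with host cell toxicity which is not excluded here; 0% = plate median of DMSO wells and 100% = zero luminescence signal; higher percent means less beta-gal luminescence so fewer parasites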
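assay system = mouse NIH/3T3 fibroblasts infected with β-gal-expressing T. cruzi Tulahuen C4 | input = 5,000 NIH/3T3 host cells per well | buffer or medium = DMEM plus 2% FBS | timing = 3 h host attachment, then at least 90 h co-culture | measured by = GalScreen luminescence, 60 min | evaluation = luminescence reflecting intracellular parasite burden, expressed as percent inhibition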
Active calls of the source: *; · = no result given. This is one part of a sample in which hits are shown more often than they occur.

SMILES	CHOP inh	Dynein cargo inh	L major viab	CHOP UPR activ	UPR XBP1 act	T cruzi inh
O=C(Cc1ccc([N+](=O)[O-])cc1)N/N=C/c1ccc([N+](=O)[O-])o1	-31	-1.4	100*	-1	-6	107*
Cc1[nH]c(=O)[nH]c(=O)c1S(=O)(=O)Nc1ccc(F)cc1Cl	·	·	·	0	-4	-15
CCOC(=O)C1CCCN(Cc2nc(N)nc(Nc3ccc(Cl)cc3)n2)C1 (configuration not stated)	33	-0.31	71*	-2	-2	-7
O=C(N/N=C1\CCCc2ccccc21)c1ccc([N+](=O)[O-])cc1Cl	6	1.5	94*	4	-1	14
C#CCN(Cc1ccccc1)S(=O)(=O)C=C	·	·	·	4	2	·
CCCc1nc(SCC(=O)Nc2cc(Cl)ccc2OC)c2c(=O)n(C)c(=O)n(C)c2n1	79*	0.47	-4	0	3	-9
COc1ccc(NC(=O)CN(C)C(=O)C2(c3ccccc3)CCCC2)cc1	·	·	·	-1	-2	·
CC1=CSC2=NC(=O)/C(=C\c3cccn3-c3ccccc3)C(=N)N12	-7	1.2	88*	3	1	-7
COc1cccc(-c2cc3nc4c(c(N5CCC6(CC5)OCCO6)n3n2)CCC4)c1	22	0.72	27	1	12	16
COc1cccc(CN2CCN(Cc3nc4c(s3)CCCC4)CC2CCO)c1 (configuration not stated)	1	-0.097	17	-1	-3	35
Nc1nc2ccccc2n1CCOc1ccccc1Cl	69	1.1	100*	0	-7	36
CCOC(=O)c1ccccc1NC(=O)CN1C(=O)NC(C)(CCc2ccccc2)C1=O (configuration not stated)	·	·	·	1	0	4
O=C(CN1C(=O)S/C(=C\C=C\c2ccccc2)C1=O)Nc1ccc(O)cc1	91*	0.38	31	10	0	-15
Cc1cccc(-c2cc3nc4c(c(N5CCOCC5)n3n2)CCCC4)c1	20	-0.52	57*	-1	0	43
Cc1ccc2nc(Cl)c(CN(C(=O)c3cnccn3)C3CCCCC3)cc2c1	21	-0.57	53*	-1	-3	-3
CC(=O)Nc1ccc(S(=O)(=O)NCCC(=O)N2CCC(Cc3ccccc3)CC2)cc1	·	·	·	-2	-1	·
Cc1ccc(Nc2nc(-c3c(C)nc4ncccn34)cs2)cc1	-27	-0.28	60*	1	10	-44
O=C1c2ccccc2C(=O)N1Cc1ccc2c(c1)OCO2	14	-0.14	-3	1	3	-1
COCCN1C(=O)N[C@@H](c2cccs2)C(C(C)=O)=C1C	·	·	·	-1	0	-3
Cc1cccc(-c2noc(CCC(=O)NCc3ccco3)n2)c1	45	-0.26	-6	0	1	0
O=C(NNC(=O)c1cc(-c2ccccc2)nc2ccccc12)Nc1cccc(Cl)c1	1	-0.83	99*	-1	-3	25
O=C(CN1CCN(S(=O)(=O)c2ccccc2)CC1)Nc1ccnn1C1CCCC1	·	·	·	0	-4	·
Cc1cc(C(=O)N/N=C/c2ccc([N+](=O)[O-])s2)c2ccccc2n1	·	·	·	1	1	61*
OC(CSc1ccccc1Cl)CN1CCN(c2ccccc2F)CC1 (configuration not stated)	0	-0.12	64*	1	-2	0
O=C1C2CC=C(Cl)CC2C(=O)N1CCc1c[nH]c2ccccc12 (configuration not stated)	23	-0.17	6	0	2	-8
SMILES	CHOP inh	Dynein cargo inh	L major viab	CHOP UPR activ	UPR XBP1 act	T cruzi inh
O=[N+]([O-])c1ccc(/C=N/Nc2nc(N3CCCCCC3)nc(N3CCCCCC3)n2)o1	19	-0.85	100*	28	7	76*
CCN(CC)S(=O)(=O)c1ccc(N2CCOCC2)c(NC(=O)Cc2cccc3ccccc23)c1	55	-0.12	95*	0	-1	21
Cc1c(C(=O)NCC(c2ccco2)N(C)C)oc2c(Cl)cccc12 (configuration not stated)	·	·	·	2	-2	17
CCCS(=O)(=O)N1CCN(c2ccccn2)CC1	12	-0.82	-3	-3	0	-10
O=C(c1ccccc1)c1ccc2nc(-c3ccc(NC(=O)c4ccccc4F)cc3)[nH]c2c1	58	0.17	61*	4	21	15
O=C(N[C@@H](Cc1ccccc1)c1nc2ccccc2[nH]1)c1cc([N+](=O)[O-])ccc1Cl	30	-0.92	89*	-1	-5	2
Cc1ccc(OCC(=O)Nc2ccc(N3CCCC3)cc2)cc1C	-6	0.12	-3	-1	-3	24
CC(C)(C)OC(=O)N[C@H]1C=C[C@@H](OC(=O)CC(=O)OCC(F)(F)F)C1	·	·	·	0	2	·
N#Cc1c(-c2ccccc2F)cc(-c2cccnc2)nc1N	18	-1	71*	-2	2	-6
CC(C)n1nc(C(=O)Nc2cccc(S(=O)(=O)N3CCCCC3)c2)c2ccccc2c1=O	·	·	·	-1	0	·
c1cnc2ccc(C(c3nnnn3C3CCCCC3)N3CCN(C4CCCCC4)CC3)cc2c1 (configuration not stated)	·	-0.65	99*	0	-3	69*
COc1cccc(NC(=O)C(=O)N/N=C/c2cc(C)n(-c3ccc(Cl)c(Cl)c3)c2C)c1	78*	1.1	-2	3	3	9
CCOC(=O)c1sc2nc3c(SCCC#N)cc(C(=O)c4cc(F)ccc4O)cn3c(=O)c2c1C	23	-0.22	63*	0	-2	-2
CNC(=S)N1CCn2cccc2C1c1cc(OC)c(OC)c(OC)c1 (configuration not stated)	25	-1.2	-1	-1	-2	-5
O=C(Nc1cccc(S(=O)(=O)NC2=NCCCCC2)c1)c1ccc(Cl)cc1	·	·	·	0	-4	·
CCCC(=O)Nc1cc(C)cn(Cc2c(F)cccc2Cl)c1=O	·	·	·	0	-3	11
COC(=O)[C@@H](Cc1c[nH]c2ccccc12)NC(=O)c1ccc2c(c1)OCO2	·	·	·	0	1	0
